Where only a bound is given, the exact number is not on record here.

We go through one molecule from ChEMBL document CHEMBL1148981, “A phthalide with in vitro growth inhibitory activity from an oidiodendron strain” (J Nat Prod, 2004).

One assay relates to EKVX. Nature of the assay: Cytotoxicity against human EKVX cells. It counts as functional. The method in brief: (§1)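 Growth inhibition read as GI50. Lines were run at one of two sites. At Cetek, cells grew in ATCC-recommended media and viability was read as CellTiter Blue resazurin reduction by fluorescence at 530/590. At NCI DTP, cells grew in RPMI 1640 with 5% FBS and 2 mM L-glutamine, and viability was read by TCA fixation and sulforhodamine B total-protein staining.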

In a further assay the test system is OVCAR-5. The assay can be described thus: Cytotoxicity against human OVCAR5 cells. Type of assay: functional. The essentials: as §1
Another assay deals with U-937. Nature of the assay: Cytotoxicity against human U937 cells. Type of assay: functional. The method in brief:
as §1

A further assay has as its system SNB-75. Nature of the assay: Cytotoxicity against human SNB75 cells. Type of assay: functional. The essentials:
as §1

The next assay has as its system MCF7. Nature of the assay: Cytotoxicity against human MCF7 cells. It counts as functional. The essentials: as §1
In the next assay the test system is M14. The assay can be described thus: Cytotoxicity against human M14 cells. It counts as functional. The method in brief:
as §1

In the next assay the test system is MDA-MB-435. The assay can be described thus: Cytotoxicity against human MDA-MB-435 cells. It counts as functional. The essentials: as §1
The target of assay [1] is T1, RAC-alpha serine/threonine-protein kinase (Homo sapiens, UniProt P31749). Nature of the assay: Inhibition of sulfhydryl-labeled human recombinant Akt1 expressed in baculovirus by affinity capillary electrophoresis assay. The essentials:
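Baculovirus-expressed human Akt1 was buffer-exchanged into 30 mM HEPES pH 7.5 with 0.1% Chaps and 150 mM NaCl. It was labeled with Fluorescein-5-EX succinimidyl ester (dye:protein 5:1) for 2 h on ice, quenched with β-mercaptoethanol and stored in 50% glycerol at -20 °C. Compound was titrated against labeled Akt1 by affinity capillary electrophoresis. IC50 is the mean of three experiments with SEM.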

Another assay relates to U-251. Nature of the assay: Cytotoxicity against human U251 cells. Type of assay: functional. The method in brief:
as §1

Another assay concerns OVCAR-8. Nature of the assay: Cytotoxicity against human OVCAR8 cells. Type of assay: functional. The method in brief:
as §1

Another assay has as its system Jurkat. The assay can be described thus: Cytotoxicity against human Jurkat cells. It counts as functional. The method in brief:
as §1

Another assay concerns RPMI-8226. The assay can be described thus: Cytotoxicity against human RPMI8226 cells. It counts as functional. The essentials: as §1
The test system of the next assay is SK-MEL-28. The assay can be described thus: Cytotoxicity against human SK-MEL-28 cells. It counts as functional. The method in brief:
as §1

A further assay concerns K562. Nature of the assay: Cytotoxicity against human K562 cells. It counts as functional. The essentials: as §1
Assay [2] deals with T1, RAC-alpha serine/threonine-protein kinase. Nature of the assay: Inhibition of sulfhydryl-labeled human recombinant Akt1 expressed in baculovirus assessed as phosphorylation of recombinant Bad protein by Western blotting. The method in brief: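 Active recombinant Akt1 (50 nM final) was preincubated 5 min at room temperature with test agent in DMSO (1.4% final) in assay dilution buffer. Soluble Bad (1.2 µM final) and Mg-ATP solution were then added, followed by 30 min at 30 °C with agitation. Read-out was SDS-PAGE, PVDF transfer, anti-phospho-Bad (Ser112) with HRP secondary, chemiluminescence and densitometry. IC50 is the mean of three experiments.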
For orientation: In western blotting, separated proteins are transferred to a membrane and probed.

The test system of the next assay is BT-549. Nature of the assay: Cytotoxicity against human BT549 cells. Type of assay: functional. The essentials: as §1
A further assay relates to OVCAR-3. Nature of the assay: Cytotoxicity against human OVCAR-3 cells. Type of assay: functional. The essentials: as §1
Another assay relates to HepG2. The assay can be described thus: Cytotoxicity against human HepG2 cells. It counts as functional. The essentials: as §1
Another assay has as its system NCI-H23. Nature of the assay: Cytotoxicity against human NCI-H23 cells. It counts as functional. The method in brief: as §1

T1 sequence (P31749 whole entry): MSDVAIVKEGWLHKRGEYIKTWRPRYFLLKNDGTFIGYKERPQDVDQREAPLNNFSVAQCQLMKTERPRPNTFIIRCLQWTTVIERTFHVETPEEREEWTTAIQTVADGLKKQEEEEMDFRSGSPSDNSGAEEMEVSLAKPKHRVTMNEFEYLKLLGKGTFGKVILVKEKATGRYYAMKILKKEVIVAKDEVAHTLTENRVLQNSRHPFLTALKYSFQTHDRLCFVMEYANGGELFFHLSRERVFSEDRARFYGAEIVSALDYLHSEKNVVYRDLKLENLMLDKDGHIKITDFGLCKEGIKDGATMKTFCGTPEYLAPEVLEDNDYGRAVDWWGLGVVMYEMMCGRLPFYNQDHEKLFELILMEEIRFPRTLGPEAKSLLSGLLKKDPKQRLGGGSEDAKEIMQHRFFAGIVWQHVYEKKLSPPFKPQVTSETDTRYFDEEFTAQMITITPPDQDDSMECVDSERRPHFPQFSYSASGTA

Usually GI50 stands for the concentration that inhibits growth by half. A low value points to greater sensitivity of the cells. The term IC50 denotes the concentration at which inhibition is half-maximal. Take `CC1OC(=O)c2cc(O)c(O)c(O)c21` (centres undefined): the GI50 in the assay with EKVX is greater than 100 µM; with OVCAR-5, 74 µM; in the assay on U-937, 60 µM; in the assay on SNB-75, 60 µM; in the assay with MCF7, greater than 100 µM; with M14, greater than 100 µM. Further, the GI50 in the assay with MDA-MB-435 was 85 µM; in the assay on U-251 it was greater than 100 µM; in the assay on OVCAR-8, 82 µM; in the assay on Jurkat, 20 µM; with RPMI-8226, 67 µM; with SK-MEL-28, 37 µM. The GI50 in the assay on K562 is greater than 100 µM; in the assay on BT-549, 24 µM; in the assay with OVCAR-3 it was greater than 100 µM; with HepG2 it was greater than 100 µM; in the assay on NCI-H23, 87 µM. For the same molecule, the IC50 in assay [1] is 19.7 µM; in assay [2], 30.4 µM.
